Screening results as filed in PubChem BioAssay.
DENV2 CPE: inhibitors of DENV2 cytopathic effect, primary screen, cell-based, plate reader, single concentration | DENV2-infected cells, cytopathic effect rescue | CPE inhibition, % at 9.99 µM | 350,000 tested, 1.7% active; in the data active = CPE inhibition above about 20%, passing the limit was not always enough; inconclusive = no clear call, values can overlap the other calls; tested in BHK-21 cells;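 also: 0% = median of neutral control wells and 100% = median of positive control wells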
C2C12 statin: suppressors of statin myotoxicity in C2C12 myotubes, primary screen, cell-based, single point, plate reader | AID 602340, 2012 | 330,000 tested, 0.78% active | C2C12 myotubes + simvastatin, ATP luminescence, 48 h; scaled: DMSO 0, geranylgeraniol control 100 | rescue of ATP level, % at 7.49 µM;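 active = mean ATP rescue above about 67%, or every replicate alone reaching that limit, limit read from the data, passing the limit was not always enough; inconclusive = no clear call, values can overlap the other calls; inactive = mean under the limit and some replicate under it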;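 also: myotubes were challenged with 10 µM simvastatin during compound exposure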
E-selectin induc: E-selectin induction in HUVECs, primary screen, imaging, HUVEC, immunofluorescence imaging, single point. activation, % at 7.58 µM. P16581. 260,000 tested, 0.37% active. AID 686992, 2013. normalized: neutral wells 0, TNF-alpha wells 100;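 active = mean E-selectin-positive cell signal at least 10% of the positive control, reached in at least 60% of replicates, without over 20% cell loss; inconclusive = no rule given, readout overlaps actives, possibly toxicity-flagged; inactive = the rest, including those meeting only one limit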
Target sequence (P16581 whole entry, looked up): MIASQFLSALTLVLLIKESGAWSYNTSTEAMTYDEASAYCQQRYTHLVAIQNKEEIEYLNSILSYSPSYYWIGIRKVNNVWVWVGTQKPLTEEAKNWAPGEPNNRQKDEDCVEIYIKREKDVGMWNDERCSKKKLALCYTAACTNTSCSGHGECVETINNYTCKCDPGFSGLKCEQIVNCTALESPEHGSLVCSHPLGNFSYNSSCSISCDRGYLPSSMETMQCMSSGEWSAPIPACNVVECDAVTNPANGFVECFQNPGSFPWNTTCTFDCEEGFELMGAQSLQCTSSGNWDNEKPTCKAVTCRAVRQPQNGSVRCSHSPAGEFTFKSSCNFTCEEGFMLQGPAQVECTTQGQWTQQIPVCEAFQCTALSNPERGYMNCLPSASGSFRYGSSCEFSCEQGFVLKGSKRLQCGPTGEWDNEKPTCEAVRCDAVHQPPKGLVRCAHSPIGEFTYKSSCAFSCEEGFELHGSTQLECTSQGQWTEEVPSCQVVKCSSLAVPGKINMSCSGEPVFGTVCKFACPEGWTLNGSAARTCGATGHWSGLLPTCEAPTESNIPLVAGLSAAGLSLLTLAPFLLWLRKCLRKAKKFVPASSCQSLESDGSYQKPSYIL
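Test system: HUVEC; input: 3,000 HUVEC/well; measured by: immunofluorescence imaging; read-out: % PE-positive cells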
* hit, by the source's call; ? = inconclusive; . = no result given. This is a sample that favours compounds with a hit; in the whole collection about 2.2% have one here.

SMILES	DENV2 CPE	C2C12 statin	E-selectin induc
COC(=O)[C@@H]1[C@@H](CO)[C@@H]2Cn3c(ccc(-c4ccccc4)c3=O)[C@H]1N2CC1CC1	2	10	0
C/C=C/c1ccc(C2[C@@H]3CN(C(=O)C4CCC4)C[C@H]2N3)cc1 (stereo partly specified)	-9	.	0
C/C=C/c1ccc(C2[C@H]3CNC[C@@H]2N3CC2CCCCC2)cc1 (stereo partly specified)	0	.	-1
COC(=O)C1=C(c2ccc(OC(F)(F)F)cc2)C[C@@H]2CC[C@H]1N2C(=O)NCCOc1ccc(OC)cc1	26*	128*	1
COC(=O)[C@@H]1[C@@H](CO)[C@@H]2Cn3c(ccc(C4=CCCCC4)c3=O)[C@H]1N2Cc1ccccc1OC	24*	.	0
O[C@H]1[C@H](O)[C@@H](O)CN2CC[C@H](O)[C@H]12	-8	11	0
COC(=O)[C@@H]1[C@@H](CO)[C@@H]2Cn3c(ccc(C4=CCCC4)c3=O)[C@H]1N2Cc1ccccn1	118*	-1	0
O=C(O)[C@H]1[C@H](CO)[C@H]2Cn3c(ccc(-c4cccnc4)c3=O)[C@@H]1N2C(=O)Nc1cc(F)ccc1F	-1	-11	1
CC(C)[C@H](NC(=O)N1C[C@H]2C[C@@H](C1)c1cccc(=O)n1C2)C(=O)Nc1ccccc1F	58*	-2	.
C[n+]1ccc(-c2ccccc2)c2ccccc21	0	-135	0
CC(C)(C)[C@]1(O)C[C@@H]2OC(=O)C[C@@]23C(=O)O[C@@H]2OC(=O)[C@@H](O)C213 (stereo partly specified)	?	-4	0
CCC(=O)N1[C@@H]2c3ccc(C4=CCCC4)c(=O)n3C[C@H]1[C@H](CO)[C@H]2C(=O)OC	7	8	0
CN1C2CCC1C(C(=O)O)C(OC(=O)c1ccccc1)C2 (stereo unspecified)	12	1	.
CCCNC(=O)[C@H]1[C@H](CO)[C@H]2Cn3c(cccc3=O)[C@@H]1N2CCC	.	-26	0
Cc1nc2ccccc2c(=O)n1-c1cccc(O)c1	.	-27	.
COC(=O)C1=C(c2ccc(OC(F)(F)F)cc2)C[C@@H]2CC[C@H]1N2C(=O)NC1Cc2ccccc2C1	-2	-4	0
CN(C)c1ccc(/C=C/C=C/c2sc3ccccc3[n+]2C)cc1	-9	.	70*
O=C(O)[C@@H]1[C@@H](CO)[C@@H]2Cn3c(ccc(-c4ccncc4)c3=O)[C@H]1N2S(=O)(=O)c1ccccc1F	.	-11	0
COC(=O)[C@@H]1[C@@H](CO)[C@@H]2Cn3c(ccc(C4=CCCCC4)c3=O)[C@H]1N2CCc1ccccc1	-1	45	0
COC(=O)[C@H]1[C@H](CO)[C@H]2Cn3c(ccc(C4=CCCCC4)c3=O)[C@@H]1N2C(=O)Cc1ccccn1	7	-7	0
Nc1ccccc1C(=O)OCCc1ccccc1	78*	-18	.
Cc1ccc(/C=C2\C(=O)NC(=O)N(CC3CCCO3)C2=O)s1 (stereo unspecified)	30*	.	0
CCN(CC)c1ccc(/C=C2\C(=O)NC(=O)N(CC3CCCO3)C2=O)cc1 (stereo unspecified)	10	0	.
CN(C)c1ccc(/C=C/c2cc[n+](C)c3ccccc23)cc1	7	-58	110*
CN1C2CCC1CC(OC(=O)c1cccc(O)c1)C2 (stereo unspecified)	29*	13	.
SMILES	DENV2 CPE	C2C12 statin	E-selectin induc
CN(N)N=Nc1nc2c([nH]1)c(=O)n(C)c(=O)n2C	0	.	58*
CN1C2CCC1CC(OC(=O)c1ccc([N+](=O)[O-])cc1)C2 (stereo unspecified)	66*	.	.
Cc1ccccc1-c1ccc([C@@H]2[C@H](CO)N3CCCCN(C(=O)Cc4ccccn4)C[C@@H]23)cc1	-4	.	2
O=C(CCC(=O)N1C[C@H]2C[C@@H](C1)c1cccc(=O)n1C2)NCc1ccc(F)cc1	81*	-3	.
OC1CN2CCCC(O)C2C1O (stereo unspecified)	55*	.	.
CC[n+]1c(/C=C/C=C/c2ccc(N(C)C)cc2)sc2ccccc21	-11	.	.
N#Cc1cccc(-c2ccc([C@@H]3[C@@H](CO)N4CCCCN(C(=O)Cc5ccncc5)C[C@H]34)cc2)c1	-9	.	0
O=C(O)[C@H]1[C@H](CO)[C@H]2Cn3c(ccc(-c4ccccc4F)c3=O)[C@@H]1N2C(=O)Nc1ccccc1	-15	-19	0
O=C(Cc1ccncc1)N1CCCCN2[C@H](CO)[C@@H](c3ccc(C#CC4(O)CCCC4)cc3)[C@@H]2C1	-8	.	0
COc1ccc(C(=O)OC2C[C@H]3CC[C@@H](C2)N3O)cc1OC (stereo partly specified)	1	-8	1
C[C@@H]1C(=O)O[C@H]2[C@H](O)[C@]34[C@@H]5OC(=O)[C@]3(OC3OC(=O)[C@H](O)C34[C@H](C(C)(C)C)[C@@H]5O)[C@@]12O (stereo partly specified)	42*	1	0
CCCCOC(=O)c1ccccc1N	6	4	.
O=C1C(=Cc2ccccc2)N2CCC1CC2	29*	3	-2
O=C(Cc1ccccn1)N1CCCCN2[C@H](CO)[C@H](c3ccc(-c4ccccc4F)cc3)[C@@H]2C1	-7	41	-1
Cc1ccccc1-c1ccc([C@H]2[C@@H](CO)N3CCCCN(C(=O)Cc4ccccn4)C[C@H]23)cc1	-10	.	0
O=C(Cc1cccnc1)N1CCCCN2[C@H](C1)[C@@H](c1ccc(/C=C/c3ccccc3)cc1)[C@@H]2CO	-10	.	-1
Cc1cccc(NC(=O)[C@@H](NC(=O)N2C[C@H]3C[C@@H](C2)c2cccc(=O)n2C3)C(C)C)c1	-6	2	.
COC(=O)[C@H]1[C@H](CO)[C@H]2Cn3c(cccc3=O)[C@@H]1N2C(=O)C1CCC1	0	22	.
COc1ccccc1CNC(=O)CCC(=O)N1C[C@H]2C[C@@H](C1)c1cccc(=O)n1C2	-1	-1	.
O=C(Cc1ccccn1)N1CCCCN2[C@H](CO)[C@H](c3ccc(C#Cc4ccccc4)cc3)[C@@H]2C1	-2	.	0
COC(=O)C[C@@H]1CC[C@H]2NC[C@H](O)COC[C@@H]2O1	5	6	0
COC(=O)[C@@H]1[C@@H](CO)[C@@H]2Cn3c(ccc(-c4cccc(F)c4)c3=O)[C@H]1N2C(=O)CC1CC1	-8	-7	0
COC(=O)C1=C(c2ccc(OC(F)(F)F)cc2)C[C@@H]2CC[C@H]1N2C(=O)NC1CCCCC1	37*	-30	0
O=C1/C(=C/c2cccnc2)N2CCC1CC2	5	-1	.
O=C(Cc1ccncc1)N1CCCCN2[C@H](CO)[C@H](c3ccc(C#CC4(O)CCCC4)cc3)[C@@H]2C1	10	.	0
COC(=O)[C@H]1[C@H](CO)[C@H]2Cn3c(ccc(/C=C/c4ccccc4)c3=O)[C@@H]1N2Cc1ccccc1F	8	5	0
CN1[C@@H]2Cn3c(cccc3=O)[C@H]1[C@@H](C(=O)NCC1CC1)[C@@H]2CO	-2	-3	0
Cc1ccc2c(c1N)C(=O)c1ccccc1C2=O	31*	4	.
